MrgX1 allo act – positive allosteric modulators of MrgX1, primary screen, HEK293 cells, Fluo-4 calcium flux | Mas-related G-protein coupled receptor member X1 (Homo sapiens), Q96LB2 | FDSS; active compounds read high | B-score at 10 µM | hit rate 0.63% among 310,000;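 active = plate-corrected calcium response at least 3 library SD above typical, normal starting fluorescence, not activating the receptor alone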;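 also: compound read alongside a low EC10 to EC30 dose of BAM8-22 agonist; peak minus trough fluorescence over baseline measured at the second addition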
Target sequence (Q96LB2 whole entry, looked up): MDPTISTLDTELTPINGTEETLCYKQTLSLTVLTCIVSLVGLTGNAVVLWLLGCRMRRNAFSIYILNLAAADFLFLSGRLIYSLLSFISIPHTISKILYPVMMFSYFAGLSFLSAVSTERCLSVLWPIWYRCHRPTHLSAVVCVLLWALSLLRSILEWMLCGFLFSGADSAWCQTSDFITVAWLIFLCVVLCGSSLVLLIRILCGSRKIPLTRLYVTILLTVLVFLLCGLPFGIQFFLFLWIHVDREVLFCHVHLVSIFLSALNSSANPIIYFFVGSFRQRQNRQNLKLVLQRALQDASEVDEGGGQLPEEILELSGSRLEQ
RGS4 act – RGS4 potentiators or activators, primary screen, cell-based, HEK293 M3R inducible RGS4, calcium flux; carbachol calcium flux Fluo4; active compounds read low; B-score at 10 µM; hit rate 0.92% among 310,000; AID 463111, 2010;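 active = B-score of the integrated calcium signal more than 4 SD below the library mean, with starting fluorescence not abnormally high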;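 also: negative B-score means reduced calcium response which marks RGS4 activation or potentiation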
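test system = M3R-expressing HEK293 line, RGS4 induced by doxycycline | probe or stimulus = carbachol at ECmax as muscarinic agonist stimulus | timing = dye loading 30 min 37 °C, buffer rest 30 min RT | signal = calcium dye Fluo4 fluorescence | evaluation = B score from integrated fluorescence ratio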
MrgX1 agonist – agonists of human MrgX1 receptor, primary screen, HEK293 cells, Fluo-4 calcium flux | Mas-related G-protein coupled receptor member X1 (Homo sapiens), Q96LB2 | hit rate 0.44% among 310,000 | AID 588627, 2011 | Fluo-4 calcium fluorescence, agonist mode; active compounds read high | B-score at 10 µM;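 active = calcium response B-score plate-corrected fluorescence ratio at least 3 library SD, with starting fluorescence B-score inside 5 SD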
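System: HEK293 cells stably expressing human MrgX1 receptor; Dosing: test compound in the initial addition of three; Schedule: overnight plating, then 30 min 37 °C plus 30 min room-temperature dye loading; Detection: kinetic calcium dye fluorescence, Fluo-4 NW; Controls: per-plate positive and negative controls for Z′ factor.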
MrgX1 antagonist – antagonists of human MrgX1 receptor, primary screen, HEK293 cells, Fluo-4 calcium flux; AID 588676, 2011; BAM8-22 antagonism; active compounds read low; Mas-related G-protein coupled receptor member X1 (Homo sapiens), Q96LB2; B-score at 10 µM; hit rate 1.3% among 310,000;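 active = calcium-response B-score plate-corrected more than 3 library SD below zero, starting fluorescence within 5 deviations, no agonist response on first addition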;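 also: peak minus trough fluorescence over baseline after final BAM8-22 challenge near maximal dose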
RGS4 block – RGS4 inhibitors, primary screen, cell-based, HEK293 M3R inducible RGS4, calcium flux; Regulator of G-protein signaling 4 (Homo sapiens), P49798; Fluo-4 calcium flux; active compounds read high; triggered by carbachol at its EC20; B-score at 10 µM; hit rate 0.45% among 310,000; AID 463165, 2010;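 active = B-score, a plate-corrected calcium signal, over three deviations above library mean, with baseline fluorescence within five deviations of library mean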;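 also: RGS4 expression induced by doxycycline in cells with stable M3 receptor; B-score is computed from the integrated fluorescence ratio over baseline after carbachol; higher B-score means a larger calcium signal and so more RGS4 inhibition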
Target sequence (P49798 whole entry, looked up): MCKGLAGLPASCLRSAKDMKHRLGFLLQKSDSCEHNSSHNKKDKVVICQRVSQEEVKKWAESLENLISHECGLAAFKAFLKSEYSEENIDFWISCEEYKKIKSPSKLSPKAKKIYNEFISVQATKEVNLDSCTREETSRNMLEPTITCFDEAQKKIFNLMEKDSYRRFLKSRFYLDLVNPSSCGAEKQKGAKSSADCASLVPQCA
* marks the source's active call; other numbers are inactive results; i = inactive; / = no result given. A selection: hits, their analogues and other compounds. The true share with any hit is near 3.5%.

SMILES	MrgX1 allo act	RGS4 act	MrgX1 agonist	MrgX1 antagonist	RGS4 block
Cc1cc(C)c2c(c1)C(=O)/C(=C/c1ccc(C(=O)O)cc1)CC2	16.4*	i	i	i	i
Cc1nnc(SCCOC(N)=O)n1C	/	i	/	/	i
O=C(c1ccc([N+](=O)[O-])o1)N1CCN(c2nc3c(F)cc(F)cc3s2)CC1	i	i	i	i	i
Cc1nn(CCCC(=O)NCCc2ccccc2)c(C)c1[N+](=O)[O-]	7.21*	i	i	i	i
CCCCCCN1C=CC(=C/C=C(\C#N)C(=O)OCC)C=C1	i	i	64.2*	i	i
Cc1c(Cl)ccc2c(C(N)=O)cc(-c3ccccn3)nc12	i	i	i	i	i
Cc1ccc(-c2csc(Cc3nc(-c4cc5ccccc5oc4=O)cs3)n2)cc1	i	-6.98*	i	i	i
CCC1(C(=O)c2ccccc2)C(c2ccc([N+](=O)[O-])cc2)C1(C(=O)OC)C(=O)OC (stereo not given)	i	i	26.8*	i	i
N#Cc1c(-c2ccccc2)cc(-c2ccc(O)cc2)nc1N	i	i	i	i	i
CO/N=C/NC(=O)C1=NOC(CNc2ncc(C(F)(F)F)cc2Cl)C1 (stereo not given)	i	i	i	i	i
CC1(C)Oc2ccc3ccc(=O)oc3c2/C(=C/NC2CCCCC2)C1=O	i	-7.01*	i	i	i
Cc1ccc(/C(=N\O)c2oc3c(C)c4oc(=O)cc(C)c4cc3c2C)cc1	10.2*	-8.08*	i	i	i
Cc1ccc(OCc2nc(-c3ccc(Cl)cc3)n[nH]2)cc1	i	i	i	i	i
COc1ccc(C(=O)Nc2nnc(-c3ccccc3)o2)cc1OC	i	i	i	i	i
COc1ccccc1OCCC(=O)OCC(=O)NC(C)c1ccccc1 (stereo not given)	i	i	i	-6.14*	i
Cc1ccc(S(=O)(=O)/N=C2/NC(=O)/C(=C\c3ccco3)S2)cc1	i	/	i	i	/
O=C(N/N=C/c1ccc2cccc(OCc3ccccc3)c2n1)c1ccc(Cl)cc1	i	-9.92*	i	i	i
COc1ccc(S(=O)(=O)N2CCN(C(=O)c3cc(-c4ccc(Br)cc4)n[nH]3)CC2)cc1OC	i	-7.05*	i	i	i
O=C(NNC(=S)NC(=O)c1ccccc1Cl)c1cccc([N+](=O)[O-])c1	i	i	103*	i	i
COc1ccc(-c2csc3ncnc(N4CCN(S(=O)(=O)c5ccc(C(C)=O)cc5)CC4)c23)cc1	i	-6.99*	i	i	i
O=[N+]([O-])c1ccc(NC(=S)NCCc2ccc(F)cc2)cc1	i	i	30.3*	i	i
O=C(COc1ccc(Cl)cc1Cl)N1CCN(c2ccccn2)CC1	i	i	i	i	i
CN1/C(=C/C=C(/C#N)C(N)=O)C(C)(C)c2ccccc21	i	i	32.8*	i	i
COc1ccc2[nH]cc(/C=C/c3cc[n+](C)cc3)c2c1	i	i	i	-7.9*	i
C=C1SC(=Nc2c(C)cccc2Cl)N(C(=O)c2sc3ccccc3c2Cl)C12CCCCC2	i	i	i	-5.05*	i
SMILES	MrgX1 allo act	RGS4 act	MrgX1 agonist	MrgX1 antagonist	RGS4 block
COCc1cc(C)nc(SCc2ccc(Cl)cc2)c1C#N	i	-7.62*	i	i	i
O=Cc1cccc2ccc3cccc(C(=O)O)c3c12	i	i	i	i	i
COC(=O)c1cc(=O)n(CCc2ccccc2)c(=Nc2ccc(F)cc2)s1	i	i	i	i	i
O=C(O)c1ccc(N/N=C/C=C/c2ccc([N+](=O)[O-])o2)cc1	i	i	i	-4.55*	i
Cc1c(Cc2ccccc2)c(=O)oc2cc(OCC(=O)NCC3CCC(C(=O)O)CC3)ccc12 (stereo not given)	i	i	i	i	i
Cc1ccc(O)c(NC(=O)c2onc(C)c2Cl)c1	i	i	i	i	i
Cc1cccc(C)c1N/C=C/c1onc(C)c1[N+](=O)[O-]	i	i	i	i	i
CCCCN=c1scc(-c2ccc3c(c2)NC(=O)CO3)n1N=C1CCCC1	i	i	32.2*	i	i
COc1ccc(/C=C/C(=O)Nc2ccccc2C)cc1S(=O)(=O)N1CCOCC1	7.95*	i	i	i	i
N#C/C(=N\Nc1cccc(C(F)(F)F)c1)C(=O)c1csc(-c2cccnc2)n1	i	i	i	-5.65*	i
Cc1ccc(Cc2c(C)nc3nc(SCC(=O)NCCCN4CCCCC4)nn3c2C)cc1	i	i	i	i	i
O=C(Nc1ccc(C(=O)N2CCOCC2)cc1)Nc1cccc2ccccc12	i	i	i	i	i
C/C(=N\OC(=O)NC(C)C)c1sc(-c2ccc(Cl)cc2)nc1C	17.1*	i	i	i	i
CC(=O)NC(CC(=O)N1CCCC1)c1ccccc1 (stereo not given)	i	i	i	-5.26*	i
CNc1ccc(Br)cc(C(=O)/C=C/c2cc(OC)ccc2OC)c1=O	i	i	i	i	i
CSc1ccc(/C=C2\C(=N)N3N=C(CC(=O)N4CCCCC4)SC3=NC2=O)cc1	i	i	38*	i	i
CCN1/C(=C/C(C)=C/c2sc3ccccc3[n+]2CC)Sc2ccccc21	i	i	i	-6.38*	i
CCOc1ccc(S(=O)(=O)N2CCC(C(=O)N3CCN(c4ccccc4F)CC3)CC2)cc1C	i	-7.24*	i	i	i
CC(C)c1cccc(C(C)C)c1NC(=O)COC(=O)[C@H](C)NC(N)=O	i	i	i	i	i
Cn1c(=O)n(CCC(=O)O)c2ccccc21	i	i	i	i	i
O=C(Cc1cccc(C(F)(F)F)c1)NCc1cccc(Cl)c1	i	i	i	i	i
O=C(CCC1CCCN(C(=O)c2ccc3[nH]ccc3c2)C1)N1CCN(c2ccccn2)CC1 (stereo not given)	i	i	i	i	i
CN(C)CCC(O)(c1ccccc1)c1ccccc1	i	i	i	i	i

From PubChem
